{
  "source": "ChEMBL document CHEMBL1126221",
  "about": "“Antimitotic agents: structure-activity studies with some pyridine derivatives” (J Med Chem, 1992)",
  "key": {"L1210 [1]": {"system": "L1210", "test": "Concentration required to inhibit proliferation of cultured lymphoid leukemia L1210 cells to 50% growth over 48 hours", "type": "functional, cell-based", "settings": "Mus musculus, L1210, 48 h", "procedure,_shortened": "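Cultured lymphoid leukemia L1210 cells were exposed to agent for 48 h. IC50 is the micromolar concentration that holds proliferation to 50% growth.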"}, "P388 [2]": {"system": "P388", "test": "Compound was evaluated for antitumor activity against mice implanted with lymphatic leukemia P388 cells (10e6 tumor cells) after intraperitoneal administration of 400 mg/kg per injection (1-5 days)", "type": "functional", "settings": "Mus musculus, P388, ip", "procedure,_shortened": "(§1)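 Mice implanted ip with 10⁶ lymphocytic leukemia P388 cells; drug given ip on days 1-5. Read-out is % increase in life span (% ILS) versus untreated controls, reported at the highest nontoxic dose tested.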"}, "L1210 [3]": {"system": "L1210", "test": "Compound was evaluated for antitumor activity against mice implanted with lymphatic leukemia L1210 cells (10e6 tumor cells) after intraperitoneal administration of 50 mg/kg per injection", "type": "functional", "settings": "Mus musculus, L1210, ip"}, "P388 [4]": {"system": "P388", "test": "Compound was evaluated for antitumor activity against mice implanted with lymphatic leukemia P388 cells (10e6 tumor cells) after intraperitoneal administration of 50 mg/kg per injection (1-5 days)", "type": "functional", "settings": "Mus musculus, P388, ip", "procedure,_shortened": "as §1"}, "[5]": {"test": "Compound's concentration required to inhibit proliferation of cultured KB cells to 50% growth during 48 hours.", "type": "functional, cell-based", "settings": "Homo sapiens"}, "P388 [6]": {"system": "P388", "test": "Compound was evaluated for antitumor activity against mice implanted with lymphatic leukemia P388 cells (10e6 tumor cells) after intraperitoneal administration of 100 mg/kg per injection", "type": "functional", "settings": "Mus musculus, P388, ip"}, "P388 [7]": {"system": "P388", "test": "Compound was evaluated for antitumor activity against mice implanted with lymphatic leukemia P388 cells (10e6 tumor cells) after intraperitoneal administration of 5 mg/kg per injection (1-5 days)", "type": "functional", "settings": "Mus musculus, P388, ip", "procedure,_shortened": "as §1"}},
  "data": [
    {"smiles": "CCOC(=O)Nc1cc(N[C@@H](C)C(=O)c2ccccc2)c([N+](=O)[O-])c(N)n1", "values": [
      {"measurement": "IC50", "setting": "L1210 [1]", "result": 27, "unit": "µM"},
      {"measurement": "ILS at 400 mg/kg", "setting": "P388 [2]", "result": 39, "unit": "%"}
    ]},
    {"smiles": "CCOC(=O)Nc1cc(NC(c2ccccc2)c2ccccc2)c([N+](=O)[O-])c(N)n1", "values": [
      {"measurement": "ILS at 50 mg/kg", "setting": "L1210 [3]", "result": 0, "unit": "%"}
    ]},
    {"smiles": "CCOC(=O)Nc1cc(N[C@@H](C)[C@H](O)c2ccccc2)c(N)c(N)n1", "values": [
      {"measurement": "IC50", "setting": "L1210 [1]", "result": 1.3, "unit": "µM"},
      {"measurement": "ILS at 50 mg/kg", "setting": "P388 [4]", "result": 36, "unit": "%"}
    ]},
    {"smiles": "CCOC(=O)Nc1cc(N)c(N)c(N)n1", "values": [
      {"measurement": "IC50", "setting": "[5]", "result": 10, "unit": "µM"},
      {"measurement": "ILS at 100 mg/kg", "setting": "P388 [6]", "result": 0, "unit": "%"}
    ]},
    {"smiles": "CCOC(=O)Nc1cc(NC(C)/C(=N/O)c2ccc(O)cc2)c([N+](=O)[O-])c(N)n1", "note": "(centres undefined)", "values": [
      {"measurement": "IC50", "setting": "L1210 [1]", "result": 18, "unit": "µM"},
      {"measurement": "ILS at 5 mg/kg", "setting": "P388 [7]", "result": 57, "unit": "%"}
    ]}
  ]
}
